Data taken from ChEMBL document CHEMBL1140884, “Oligodeoxyribonucleotide-based antagonists for Toll-like receptors 7 and 9” (2009).
The source made the active and inactive calls. The calls are words filed in the database; no cut-off is given here.

Columns and labels:
[1] = biological target: T1, Toll-like receptor 9 (Mus musculus) (UniProt Q9EQU3); assay: Antagonist activity at mouse TLR9 expressed in HEK293 cells assessed as inhibition of 5'-CTATCTGTCGTTCTCTGT-3'-induced NF-kappaB activation by SEAP reporter gene assay; format: functional, cell-based
T1 sequence (whole entry): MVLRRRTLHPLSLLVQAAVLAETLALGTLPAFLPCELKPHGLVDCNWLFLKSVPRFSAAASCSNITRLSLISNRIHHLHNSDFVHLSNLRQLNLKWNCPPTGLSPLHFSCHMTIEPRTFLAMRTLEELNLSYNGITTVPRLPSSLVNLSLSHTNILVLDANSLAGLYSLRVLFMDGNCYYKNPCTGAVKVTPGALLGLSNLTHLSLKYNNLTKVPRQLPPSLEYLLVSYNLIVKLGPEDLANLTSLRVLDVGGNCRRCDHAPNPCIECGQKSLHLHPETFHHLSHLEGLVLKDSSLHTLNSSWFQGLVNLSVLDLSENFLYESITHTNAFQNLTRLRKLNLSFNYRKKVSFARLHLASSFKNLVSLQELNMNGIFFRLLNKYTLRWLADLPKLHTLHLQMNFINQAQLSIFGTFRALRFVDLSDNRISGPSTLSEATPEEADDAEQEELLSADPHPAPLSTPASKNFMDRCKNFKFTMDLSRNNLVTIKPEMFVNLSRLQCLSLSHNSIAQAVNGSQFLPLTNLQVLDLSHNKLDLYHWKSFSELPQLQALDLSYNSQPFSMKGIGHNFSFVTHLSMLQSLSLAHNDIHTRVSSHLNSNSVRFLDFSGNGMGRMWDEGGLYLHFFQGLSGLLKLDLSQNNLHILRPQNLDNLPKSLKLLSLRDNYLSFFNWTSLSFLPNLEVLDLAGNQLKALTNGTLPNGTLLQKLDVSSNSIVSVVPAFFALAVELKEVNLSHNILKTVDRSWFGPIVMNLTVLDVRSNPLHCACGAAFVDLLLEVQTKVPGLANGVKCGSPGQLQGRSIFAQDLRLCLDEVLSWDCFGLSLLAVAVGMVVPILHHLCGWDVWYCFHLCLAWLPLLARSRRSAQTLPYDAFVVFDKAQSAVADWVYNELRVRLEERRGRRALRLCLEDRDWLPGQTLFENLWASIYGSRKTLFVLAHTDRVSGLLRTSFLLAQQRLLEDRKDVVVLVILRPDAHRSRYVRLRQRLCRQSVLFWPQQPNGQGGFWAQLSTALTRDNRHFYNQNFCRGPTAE
How it was run: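 Mouse TLR9-HEK293 cells were transfected with a SEAP reporter for 6 h. They were then stimulated for 18 h with agonist (0.25 or 0.5 µg/mL) plus increasing antagonist concentrations or set agonist:antagonist ratios. Quanti-Blue read-out, reported as % NF-κB activity with agonist alone as 100%.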

[2] = biological target: T1, Toll-like receptor 9 (Mus musculus); assay: Agonist activity at mouse TLR9 expressed in HEK293 cells assessed as activation of NF-kappaB at 10 ug/mL by SEAP reporter gene assay; format: functional, cell-based
How it was run: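 HEK293 cells stably expressing mouse TLR9 were transiently transfected with a SEAP reporter for 6 h. Compounds were added at 10 µg/mL for 18 h. SEAP was read with Quanti-Blue substrate and expressed as fold change in NF-κB activity.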

PBMC = assay: Inhibition of 5'-TCTGTCRTTCT-X-TCTTRCTGTCT-5'-induced human PBMC proliferation treated 72 hrs before induction; format: functional, cell-based
Mus musculus [3] = assay: Inhibition of 5'-TCTGACRTTCT-X-TCTTRCAGTCT-3'-induced IL12 production in C57BL/6 mouse at 10 mg/kg, sc; format: functional, organism-based; design: dose 10 mg/kg
How it was run: (§1)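 C57BL/6 mice received antagonist or control 10 mg/kg sc, either with TLR9 agonist 0.25 mg/kg sc or up to 48 h before it. Serum IL-12 was measured 2 h after agonist. Two or three independent experiments; mean ± SEM, Student's t test versus PBS.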

Mus musculus [4] = assay: Inhibition of 5'-TCTGACRTTCT-X-TCTTRCAGTCT-3'-induced IL12 production in C57BL/6 mouse pretreated before up to 48 hrs of induction at 10 mg/kg, sc; format: functional, organism-based; design: dose 10 mg/kg; how it was run: as §1
[5] = biological target: T1, Toll-like receptor 9 (Mus musculus); assay: Agonist activity at TLR9 in mouse J774 cells assessed as of NF-kappaB activation; format: functional, cell-based
How it was run: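 Murine J774 macrophages grown in DMEM with 10% FBS and plated at 5×10^6 cells/well. Nuclear extracts taken 1 h after agonist addition. NF-κB detected by EMSA on native polyacrylamide gels with autoradiography.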

Mus musculus [6] = assay: Induction of IL6 secretion in C57BL/6 mouse at 0.25 mg/kg, sc; format: functional, organism-based; design: dose 0.25 mg/kg
How it was run: (§2)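 Female C57BL/6 mice, 6–8 weeks old (n=3), were injected sc with single compounds at 0.25 or 20 mg/kg. Serum was collected by retro-orbital bleed 2 h later and cytokines were measured by Luminex mouse 20-plex assay.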

Mus musculus [7] = assay: Induction of cytokine MIG secretion in C57BL/6 mouse at 0.25 mg/kg, sc; format: functional, organism-based; design: dose 0.25 mg/kg; how it was run: as §2
Mus musculus [8] = assay: Induction of cytokine MCP1 secretion in C57BL/6 mouse at 0.25 mg/kg, sc; format: functional, organism-based; design: dose 0.25 mg/kg; how it was run: as §2
Mus musculus [9] = assay: Induction of cytokine KC secretion in C57BL/6 mouse at 0.25 mg/kg, sc; format: functional, organism-based; design: dose 0.25 mg/kg; how it was run: as §2
Mus musculus [10] = assay: Induction of IP10 secretion in C57BL/6 mouse at 0.25 mg/kg, sc; format: functional, organism-based; design: dose 0.25 mg/kg; how it was run: as §2
Mus musculus [11] = assay: Induction of IL10 secretion in C57BL/6 mouse at 0.25 mg/kg, sc; format: functional, organism-based; design: dose 0.25 mg/kg; how it was run: as §2
Mus musculus [12] = assay: Induction of IL12 secretion in C57BL/6 mouse at 0.25 mg/kg, sc; format: functional, organism-based; design: dose 0.25 mg/kg; how it was run: as §2

| Structure (SMILES) | Activity [1] | Activity [2] | Activity (PBMC) | Activity (Mus musculus [3]) | Activity (Mus musculus [4]) | Activity [5] | Activity (Mus musculus [6]) | Activity (Mus musculus [7]) | Activity (Mus musculus [8]) | Activity (Mus musculus [9]) | Activity (Mus musculus [10]) | Activity (Mus musculus [11]) | Activity (Mus musculus [12]) |
| --- | --- | --- | --- | --- | --- | --- | --- | --- | --- | --- | --- | --- | --- |
| CO[C@@H]1[C@H](OP(=O)(S)OC[C@H]2O[C@@H](n3ccc(N)nc3=O)C[C@@H]2OP(=O)(S)OC[C@H]2O[C@@H](n3cnc4c(=O)[nH]c(N)nc43)C[C@@H]2OP(=O)(S)OC[C@H]2O[C@@H](n3cc(C)c(=O)[nH]c3=O)C[C@@H]2OP(=O)(S)OC[C@H]2O[C@@H](n3cc(C)c(=O)[nH]c3=O)C[C@@H]2OP(=O)(S)OC[C@H]2O[C@@H](n3ccc(N)nc3=O)C[C@@H]2OP(=O)(S)OC[C@H]2O[C@@H](n3cc(C)c(=O)[nH]c3=O)C[C@@H]2OP(=O)(S)OC[C@H]2O[C@@H](n3ccc(N)nc3=O)C[C@@H]2OP(=O)(S)OC[C@H]2O[C@@H](n3cc(C)c(=O)[nH]c3=O)C[C@@H]2OP(=O)(S)OC[C@H]2O[C@@H](n3cnc4c(=O)[nH]c(N)nc43)C[C@@H]2OP(=O)(S)OC[C@H]2O[C@@H](n3cc(C)c(=O)[nH]c3=O)C[C@@H]2O)[C@@H](COP(=O)(S)O[C@H]2[C@@H](OC)[C@H](n3cnc4c(=O)[nH]c(N)nc43)O[C@@H]2COP(=O)(S)O[C@H]2C[C@H](n3cc(C)c(=O)[nH]c3=O)O[C@@H]2COP(=O)(S)O[C@H]2C[C@H](n3ccc(N)nc3=O)O[C@@H]2COP(=O)(S)O[C@H]2C[C@H](n3cc(C)c(=O)[nH]c3=O)O[C@@H]2COP(=O)(S)O[C@H]2C[C@H](n3cnc4c(N)ncnc43)O[C@@H]2COP(=O)(S)O[C@H]2C[C@H](n3cc(C)c(=O)[nH]c3=O)O[C@@H]2COP(=O)(S)O[C@@H]2C[C@@H](n3ccc(N)nc3=O)O[C@H]2CO)O[C@H]1n1ccc(=O)[nH]c1=O (stereo not given in full) | Active | inactive | Active |  |  |  |  |  |  |  |  |  |  |
| CO[C@@H]1[C@H](OP(=O)(S)OC[C@H]2O[C@@H](n3cnc4c(N)ncnc43)[C@H](OC)[C@@H]2OP(=O)(S)OC[C@H]2O[C@@H](n3ccc(N)nc3=O)C[C@@H]2OP(=O)(S)OC[C@H]2O[C@@H](n3ccc(N)nc3=O)C[C@@H]2OP(=O)(S)OC[C@H]2O[C@@H](n3cc(C)c(=O)[nH]c3=O)C[C@@H]2OP(=O)(S)OC[C@H]2O[C@@H](n3cc(C)c(=O)[nH]c3=O)C[C@@H]2OP(=O)(S)OC[C@H]2O[C@@H](n3ccc(N)nc3=O)C[C@@H]2OP(=O)(S)OC[C@H]2O[C@@H](n3cc(C)c(=O)[nH]c3=O)C[C@@H]2OP(=O)(S)OC[C@H]2O[C@@H](n3ccc(N)nc3=O)C[C@@H]2OP(=O)(S)OC[C@H]2O[C@@H](n3cc(C)c(=O)[nH]c3=O)C[C@@H]2OP(=O)(S)OC[C@H]2O[C@@H](n3cnc4c(=O)[nH]c(N)nc43)C[C@@H]2OP(=O)(S)OC[C@H]2O[C@@H](n3cc(C)c(=O)[nH]c3=O)C[C@@H]2O)[C@@H](COP(=O)(S)O[C@H]2C[C@H](n3cc(C)c(=O)[nH]c3=O)O[C@@H]2COP(=O)(S)O[C@H]2[C@@H](O)[C@H](n3ccc(N)nc3=O)O[C@@H]2COP(=O)(S)O[C@H]2C[C@H](n3cc(C)c(=O)[nH]c3=O)O[C@@H]2COP(=O)(S)O[C@H]2C[C@H](n3cnc4c(N)ncnc43)O[C@@H]2COP(=O)(S)O[C@H]2C[C@H](n3cc(C)c(=O)[nH]c3=O)O[C@@H]2COP(=O)(S)O[C@@H]2C[C@@H](n3ccc(N)nc3=O)O[C@H]2CO)O[C@H]1n1ccc(N)nc1=O (stereo not given in full) |  | inactive |  | inactive | inactive |  |  |  |  |  |  |  |  |
| Cc1cn([C@H]2C[C@H](OP(=O)(S)OC[C@H]3O[C@@H](n4ccc(N)nc4=O)C[C@@H]3OP(=O)(S)OC[C@H]3O[C@@H](n4cc(C)c(=O)[nH]c4=O)C[C@@H]3OP(=O)(S)OC[C@H]3O[C@@H](n4cnc5c(=O)[nH]c(N)nc54)C[C@@H]3OP(=O)(S)OC[C@H]3O[C@@H](n4cnc5c(N)ncnc54)C[C@@H]3OP(=O)(S)OC[C@H]3O[C@@H](n4ccc(N)nc4=O)C[C@@H]3OP(=O)(S)OC[C@H]3O[C@@H](n4ccc5c(N)ncnc54)C[C@@H]3OP(=O)(S)OC[C@H]3O[C@@H](n4cc(C)c(=O)[nH]c4=O)C[C@@H]3OP(=O)(S)OC[C@H]3O[C@@H](n4cc(C)c(=O)[nH]c4=O)C[C@@H]3OP(=O)(S)OC[C@H]3O[C@@H](n4ccc(N)nc4=O)C[C@@H]3OP(=O)(S)OC[C@H]3O[C@@H](n4cc(C)c(=O)[nH]c4=O)C[C@@H]3OP(=O)(S)OCC(O)COP(=O)(S)O[C@H]3C[C@H](n4cc(C)c(=O)[nH]c4=O)O[C@@H]3COP(=O)(S)O[C@H]3C[C@H](n4ccc(N)nc4=O)O[C@@H]3COP(=O)(S)O[C@H]3C[C@H](n4cc(C)c(=O)[nH]c4=O)O[C@@H]3COP(=O)(S)O[C@H]3C[C@H](n4cc(C)c(=O)[nH]c4=O)O[C@@H]3COP(=O)(S)O[C@H]3C[C@H](n4ccc5c(=O)[nH]c(N)nc54)O[C@@H]3COP(=O)(S)O[C@H]3C[C@H](n4ccc(N)nc4=O)O[C@@H]3COP(=O)(S)O[C@H]3C[C@H](n4cnc5c(N)ncnc54)O[C@@H]3COP(=O)(S)O[C@H]3C[C@H](n4cnc5c(=O)[nH]c(N)nc54)O[C@@H]3COP(=O)(S)O[C@H]3C[C@H](n4cc(C)c(=O)[nH]c4=O)O[C@@H]3COP(=O)(S)O[C@H]3C[C@H](n4ccc(N)nc4=O)O[C@@H]3COP(=O)(S)O[C@H]3C[C@H](n4cc(C)c(=O)[nH]c4=O)O[C@@H]3CO)[C@@H](CO)O2)c(=O)[nH]c1=O (stereo not given in full) |  | Active |  |  |  | Active | Active | Active | Active | Active | Active | Active | Active |
